Data on 14 compounds can be found in ChEMBL document CHEMBL2406990, “Guanidine alkaloids from Plumbago zeylanica” (J Nat Prod, 2013).

Bounds are passed on as bounds.

The test system of one assay is PANC-1. As to the kind of experiment: Cytotoxicity against human PANC1 cells after 72 hrs by SRB assay. Format: functional, cell-based. The conditions noted are these: PANC-1, 72 h. In a few lines: (§1)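 Cells seeded and left 24 h, then exposed to serial dilutions of compound (top concentration 100 μM). Incubation 72 h at 37 °C in humidified 5% CO2. Fixed with 10% trichloroacetic acid (4 °C, 1 h), water-washed, dried, stained 15 min with 0.4% SRB in 1% acetic acid. Unbound dye removed with 1% acetic acid, bound dye taken up in 10 mM Tris base, A510 read. Triplicate, IC50.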
Background: In SRB staining, fixed cells bind dye roughly in proportion to their protein.

For a further assay, the system named is MDA-MB-231. As to the kind of experiment: Cytotoxicity against human MDA-MB-231 cells after 72 hrs by SRB assay. The format is functional, cell-based. Particulars: MDA-MB-231, 72 h. In a few lines:
as §1

As usually defined, the IC50 is the concentration at which inhibition is half-maximal. For the compound `CC1=C[C@@H](C[C@@H](C(=O)O)[C@@H]2CN(CC(O)CCO[C@H]3OC[C@@H](O)[C@H](O)[C@H]3O)C(=N)N2)OC1=O` (stereo partly drawn), the IC50 in the assay on PANC-1 and with MDA-MB-231 was above 10 µM in each case.
`CC(C)=CCC[C@@H](C(=O)O)[C@@H]1CNC(=N)N1`: the 50% inhibitory concentration (IC50) with PANC-1 and with MDA-MB-231 was above 10 µM each time.
Take `CC(C)=C[C@@H]1C[C@@H](C(=O)O)[C@@H]2CN(CC(O)CCO[C@H]3OC[C@@H](O)[C@H](O)[C@H]3O)C(=N)N12` (stereo partly drawn): the concentration for half-maximal inhibition (IC50) with PANC-1 and in the assay with MDA-MB-231 was above 10 µM in each case.
As for `CC1=C[C@@H](C[C@@H](C(=O)O)[C@@H]2CN(CC(O)CCO)C(=N)N2)OC1=O` (stereo partly drawn), the half-inhibitory concentration (IC50) in the assay on PANC-1 and with MDA-MB-231 was above 10 µM throughout.
With `C/C(=C\CC[C@@H](C(=O)O)[C@@H]1CN(CC(O)CCO)C(=N)N1)CO` (stereo partly drawn), the IC50 in the assay with PANC-1 and in the assay on MDA-MB-231 was above 10 µM throughout.
With `CC(C)=CCC[C@@H](C(=O)O)[C@@H]1CN(CC(O)CCO)C(=N)N1` (stereo partly drawn), the IC50 in the assay on PANC-1 and in the assay with MDA-MB-231 was above 10 µM each time.
As to `CC(C)=C[C@@H]1C[C@@H](C(=O)O)[C@@H]2CN(CC(O)CCO)C(=N)N12` (stereo partly drawn), the half-maximal inhibitory concentration (IC50) in the assay with PANC-1 and with MDA-MB-231 was above 10 µM in each case.
Regarding `CC1=C[C@@H](C[C@@H](C(=O)O)[C@@H]2CNC(=N)N2)OC1=O`, the half-maximal inhibitory concentration (IC50) in the assay on PANC-1 and in the assay on MDA-MB-231 was above 10 µM throughout.
Take `C/C(=C\CC[C@@H](C(=O)O)[C@@H]1CN(CC(O)CCO[C@H]2OC[C@@H](O)[C@H](O)[C@H]2O)C(=N)N1)CO` (stereo partly drawn): the IC50 with PANC-1 and in the assay with MDA-MB-231 was above 10 µM in each case.
In the case of `CC(C)(O)CCC[C@@H](C(=O)O)[C@@H]1CNC(=N)N1`, the 50% inhibitory concentration (IC50) in the assay on PANC-1 and in the assay on MDA-MB-231 was above 10 µM each time.
Turning to `C/C(=C\CC[C@@H](C(=O)O)[C@@H]1CNC(=N)N1)CO`, the IC50 with PANC-1 and with MDA-MB-231 was above 10 µM each time.
`CC(C)=CCC[C@@H](C(=O)O)[C@@H]1CN(CC(O)CCO[C@H]2OC[C@@H](O)[C@H](O)[C@H]2O)C(=N)N1` (stereo partly drawn): the IC50 in the assay on PANC-1 and in the assay with MDA-MB-231 was above 10 µM in each case.
Take `CC(C)=C[C@@H]1C[C@@H](C(=O)O)[C@@H]2CNC(=N)N12`: the half-maximal inhibitory concentration (IC50) with PANC-1 and in the assay with MDA-MB-231 was above 10 µM in each case.
With `CC(=O)O[C@H]1C(=O)[C@@]2(C)[C@H]([C@H](OC(=O)c3ccccc3)[C@]3(O)C[C@H](OC(=O)[C@H](O)[C@@H](NC(=O)c4ccccc4)c4ccccc4)C(C)=C1C3(C)C)[C@]1(OC(C)=O)CO[C@@H]1C[C@@H]2O` [PACLITAXEL], the IC50 in the assay with PANC-1 and in the assay on MDA-MB-231 was below 1 µM throughout.
